# Positions count from the first letter of the chain named.
# Molecular target: T1, OR8U1 (Homo sapiens) (UniProt Q8NH10)
# T1 sequence (whole entry): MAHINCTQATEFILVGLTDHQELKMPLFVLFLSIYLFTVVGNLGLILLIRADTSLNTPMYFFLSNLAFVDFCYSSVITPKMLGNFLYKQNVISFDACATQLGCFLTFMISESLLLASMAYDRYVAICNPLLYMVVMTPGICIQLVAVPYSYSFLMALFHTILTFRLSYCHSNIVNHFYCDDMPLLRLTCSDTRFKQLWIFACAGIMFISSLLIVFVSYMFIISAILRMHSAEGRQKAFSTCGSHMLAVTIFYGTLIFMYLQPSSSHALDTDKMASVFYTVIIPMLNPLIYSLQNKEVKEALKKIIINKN
# Settings: stereoisomer not certain
# How it was run: (§1)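 Transient luciferase assays in mammalian cell lines were common, though methods varied by source. The values come from published papers and their supplementary material, with extra details from the original authors when needed. Responsive refers to a measured signal the original authors judged statistically different from baseline, and non-responsive (inactive) to the remainder.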
# 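Further: active if original authors judged signal statistically different from baseline.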
row,SMILES,odorant receptor agonist call
1,CC1=NC(C)C(C)S1 (stereo not drawn),inactive
2,CCC(S)C(C)CO (stereo not drawn),inactive
3,CC1=C(O)C(=O)C(C)O1 (stereo not drawn),inactive
4,CCCC(S)CCOC(C)=O (stereo not drawn),inactive
5,Cc1cnc(C)c(C)n1,inactive
6,CC(=O)c1c(C)c([N+](=O)[O-])c(C(C)(C)C)c([N+](=O)[O-])c1C,inactive
7,CC1CCCCCCCCCCCCC(=O)C1 (stereo not drawn),inactive
8,CCC1OC(C)=C(O)C1=O (stereo not drawn),inactive
9,CC(CO)CS (stereo not drawn),inactive
10,CCCCCC(=O)C(C)C(C)=O (stereo not drawn),inactive
11,CC1=C(O)C(=O)OC1C (stereo not drawn),inactive
12,CCC1OC(=O)C(O)=C1C (stereo not drawn),inactive
13,CCCCCCC=CCCC=O,inactive
14,CCCCC(S)C(C)CO (stereo not drawn),inactive
15,CCCCCC(S)C(C)CO (stereo not drawn),inactive

# Molecular target: T2, OR8U3 (Homo sapiens) (UniProt Q8NH85)
# T2 sequence (whole entry): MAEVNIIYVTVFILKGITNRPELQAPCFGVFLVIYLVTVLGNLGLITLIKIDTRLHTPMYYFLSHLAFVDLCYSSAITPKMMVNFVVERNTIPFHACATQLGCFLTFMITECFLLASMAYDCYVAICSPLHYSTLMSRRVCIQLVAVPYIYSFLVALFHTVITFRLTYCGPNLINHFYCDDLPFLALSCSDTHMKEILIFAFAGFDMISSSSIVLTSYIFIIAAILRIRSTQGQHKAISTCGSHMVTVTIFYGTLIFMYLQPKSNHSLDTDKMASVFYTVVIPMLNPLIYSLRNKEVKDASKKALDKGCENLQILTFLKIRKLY
# Settings: stereoisomer not certain
# How it was run: as §1
row,SMILES,odorant receptor agonist call
1,CC1=NC(C)C(C)S1 (stereo not drawn),inactive
2,CCC(S)C(C)CO (stereo not drawn),inactive
3,CC1=C(O)C(=O)C(C)O1 (stereo not drawn),inactive
4,O=C1CCOc2ccccc21,active
5,CCCC(S)CCOC(C)=O (stereo not drawn),inactive
6,Cc1cnc(C)c(C)n1,inactive
7,CC(=O)c1c(C)c([N+](=O)[O-])c(C(C)(C)C)c([N+](=O)[O-])c1C,inactive
8,CC1CCCCCCCCCCCCC(=O)C1 (stereo not drawn),inactive
9,CCC1OC(C)=C(O)C1=O (stereo not drawn),inactive
10,CC(CO)CS (stereo not drawn),inactive
11,CCCCCC(=O)C(C)C(C)=O (stereo not drawn),inactive
12,CC1=C(O)C(=O)OC1C (stereo not drawn),inactive
13,CCC1OC(=O)C(O)=C1C (stereo not drawn),inactive
14,CCCCCCC=CCCC=O,inactive
15,O=c1ccc2ccccc2o1,active
16,CCCCC(S)C(C)CO (stereo not drawn),inactive
17,CCCCCC(S)C(C)CO (stereo not drawn),inactive

# Molecular target: T3, OR8U8 (Homo sapiens) (UniProt P0C7N1)
# T3 sequence (whole entry): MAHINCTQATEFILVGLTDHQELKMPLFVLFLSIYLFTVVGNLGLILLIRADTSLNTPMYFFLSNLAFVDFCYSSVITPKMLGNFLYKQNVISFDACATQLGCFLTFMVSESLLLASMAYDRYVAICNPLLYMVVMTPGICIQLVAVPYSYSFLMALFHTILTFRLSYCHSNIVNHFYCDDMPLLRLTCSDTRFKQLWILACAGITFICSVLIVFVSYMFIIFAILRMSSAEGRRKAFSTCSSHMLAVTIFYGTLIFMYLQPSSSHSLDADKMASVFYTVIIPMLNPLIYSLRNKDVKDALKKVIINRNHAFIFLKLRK
# Settings: stereoisomer not certain
# How it was run: as §1
row,SMILES,odorant receptor agonist call
1,CCC(S)C(C)CO (stereo not drawn),inactive
2,CC(=O)c1c(C)c([N+](=O)[O-])c(C(C)(C)C)c([N+](=O)[O-])c1C,inactive
3,CC1CCCCCCCCCCCCC(=O)C1 (stereo not drawn),inactive
4,CC(CO)CS (stereo not drawn),inactive
5,CCCCCC(=O)C(C)C(C)=O (stereo not drawn),inactive
6,CCCCCCC=CCCC=O,inactive
7,CCCCC(S)C(C)CO (stereo not drawn),inactive
8,CCCCCC(S)C(C)CO (stereo not drawn),inactive

# Tested on: T4, OR8U8
# T4 sequence (whole entry): T3 sequence (whole entry) with V109I, S112C
# Settings: stereoisomer not certain
# How it was run: as §1
row,SMILES,odorant receptor agonist call
1,CC1=NC(C)C(C)S1 (stereo not drawn),inactive
2,CC1=C(O)C(=O)C(C)O1 (stereo not drawn),inactive
3,CCCC(S)CCOC(C)=O (stereo not drawn),inactive
4,Cc1cnc(C)c(C)n1,inactive
5,CCC1OC(C)=C(O)C1=O (stereo not drawn),inactive
6,CC1=C(O)C(=O)OC1C (stereo not drawn),inactive
7,CCC1OC(=O)C(O)=C1C (stereo not drawn),inactive

# Tested on: T5, OR8U8
# T5 sequence (whole entry): T3 sequence (whole entry) with H20R, V109I, R165C
# Settings: stereoisomer not certain
# How it was run: as §1
row,SMILES,odorant receptor agonist call
1,CC1=NC(C)C(C)S1 (stereo not drawn),inactive
2,CC1=C(O)C(=O)C(C)O1 (stereo not drawn),inactive
3,CCCC(S)CCOC(C)=O (stereo not drawn),inactive
4,Cc1cnc(C)c(C)n1,inactive
5,CCC1OC(C)=C(O)C1=O (stereo not drawn),inactive
6,CC1=C(O)C(=O)OC1C (stereo not drawn),inactive
7,CCC1OC(=O)C(O)=C1C (stereo not drawn),inactive

# Molecular target: T6, OR8U9 (Homo sapiens) (UniProt P0C7N5)
# T6 sequence (whole entry): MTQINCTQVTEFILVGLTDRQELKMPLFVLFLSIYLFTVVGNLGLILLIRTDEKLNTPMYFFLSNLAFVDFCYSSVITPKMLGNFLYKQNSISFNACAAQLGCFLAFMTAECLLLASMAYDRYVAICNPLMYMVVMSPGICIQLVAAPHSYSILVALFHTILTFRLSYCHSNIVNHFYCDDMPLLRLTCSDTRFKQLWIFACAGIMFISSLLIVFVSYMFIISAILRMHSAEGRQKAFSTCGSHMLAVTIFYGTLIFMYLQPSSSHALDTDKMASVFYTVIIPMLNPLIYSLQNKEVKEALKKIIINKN
# Settings: stereoisomer not certain
# How it was run: as §1
row,SMILES,odorant receptor agonist call
1,CC1=NC(C)C(C)S1 (stereo not drawn),inactive
2,CCC(S)C(C)CO (stereo not drawn),inactive
3,CC1=C(O)C(=O)C(C)O1 (stereo not drawn),inactive
4,CCCC(S)CCOC(C)=O (stereo not drawn),inactive
5,Cc1cnc(C)c(C)n1,inactive
6,CC(=O)c1c(C)c([N+](=O)[O-])c(C(C)(C)C)c([N+](=O)[O-])c1C,inactive
7,CC1CCCCCCCCCCCCC(=O)C1 (stereo not drawn),inactive
8,CCC1OC(C)=C(O)C1=O (stereo not drawn),inactive
9,CC(CO)CS (stereo not drawn),inactive
10,CCCCCC(=O)C(C)C(C)=O (stereo not drawn),inactive
11,CC1=C(O)C(=O)OC1C (stereo not drawn),inactive
12,CCC1OC(=O)C(O)=C1C (stereo not drawn),inactive
13,CCCCCCC=CCCC=O,inactive
14,CCCCC(S)C(C)CO (stereo not drawn),inactive
15,CCCCCC(S)C(C)CO (stereo not drawn),inactive

# Tested on: T7, OR8U9 T2A Q3H Q293R
# T7 sequence (whole entry): T6 sequence (whole entry) with T2A, Q3H, Q293R
# Settings: stereoisomer not certain
# How it was run: as §1
row,SMILES,odorant receptor agonist call
1,CC1=NC(C)C(C)S1 (stereo not drawn),inactive
2,CC1=C(O)C(=O)C(C)O1 (stereo not drawn),inactive
3,CCCC(S)CCOC(C)=O (stereo not drawn),inactive
4,Cc1cnc(C)c(C)n1,inactive
5,CCC1OC(C)=C(O)C1=O (stereo not drawn),inactive
6,CC1=C(O)C(=O)OC1C (stereo not drawn),inactive
7,CCC1OC(=O)C(O)=C1C (stereo not drawn),inactive
8,CCCCCCC=CCCC=O,inactive

# Tested on: T8, OR8U9
# T8 sequence (whole entry): T6 sequence (whole entry) with Q293R
# Settings: stereoisomer not certain
# How it was run: as §1
row,SMILES,odorant receptor agonist call
1,CC1=NC(C)C(C)S1 (stereo not drawn),inactive
2,CC1=C(O)C(=O)C(C)O1 (stereo not drawn),inactive
3,CCCC(S)CCOC(C)=O (stereo not drawn),inactive
4,Cc1cnc(C)c(C)n1,inactive
5,CCC1OC(C)=C(O)C1=O (stereo not drawn),inactive
6,CC1=C(O)C(=O)OC1C (stereo not drawn),inactive
7,CCC1OC(=O)C(O)=C1C (stereo not drawn),inactive
8,CCCCCCC=CCCC=O,inactive

# Molecular target: T9, OR9A2 (Homo sapiens) (UniProt Q8NGT5)
# T9 sequence (whole entry): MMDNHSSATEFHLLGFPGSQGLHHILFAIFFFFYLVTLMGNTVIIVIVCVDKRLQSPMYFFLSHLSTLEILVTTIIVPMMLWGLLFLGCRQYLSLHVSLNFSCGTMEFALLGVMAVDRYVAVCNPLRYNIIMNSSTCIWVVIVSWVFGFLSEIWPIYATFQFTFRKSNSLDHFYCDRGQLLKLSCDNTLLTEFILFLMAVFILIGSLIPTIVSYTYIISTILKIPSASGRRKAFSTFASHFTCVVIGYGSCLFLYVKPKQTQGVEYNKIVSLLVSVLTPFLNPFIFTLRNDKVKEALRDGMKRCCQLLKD
# Settings: stereoisomer not certain
# How it was run: as §1
row,SMILES,odorant receptor agonist call
1,CC1=NC(C)C(C)S1 (stereo not drawn),inactive
2,CCC(S)C(C)CO (stereo not drawn),inactive
3,CC1=C(O)C(=O)C(C)O1 (stereo not drawn),inactive
4,CCCC(S)CCOC(C)=O (stereo not drawn),inactive
5,Cc1cnc(C)c(C)n1,inactive
6,CC(=O)c1c(C)c([N+](=O)[O-])c(C(C)(C)C)c([N+](=O)[O-])c1C,inactive
7,CC1CCCCCCCCCCCCC(=O)C1 (stereo not drawn),inactive
8,CCC1OC(C)=C(O)C1=O (stereo not drawn),inactive
9,CC(CO)CS (stereo not drawn),inactive
10,CCCCCC(=O)C(C)C(C)=O (stereo not drawn),inactive
11,CC1=C(O)C(=O)OC1C (stereo not drawn),inactive
12,CCC1OC(=O)C(O)=C1C (stereo not drawn),inactive
13,CCCCCCC=CCCC=O,inactive
14,CCCCC(S)C(C)CO (stereo not drawn),inactive
15,CCCCCC(S)C(C)CO (stereo not drawn),inactive

# Tested on: T10, OR9A2 C304Y
# T10 sequence (whole entry): T9 sequence (whole entry) with C304Y
# Settings: stereoisomer not certain
# How it was run: as §1
row,SMILES,odorant receptor agonist call
1,CC1=NC(C)C(C)S1 (stereo not drawn),inactive
2,CC1=C(O)C(=O)C(C)O1 (stereo not drawn),inactive
3,CCCC(S)CCOC(C)=O (stereo not drawn),inactive
4,Cc1cnc(C)c(C)n1,inactive
5,CCC1OC(C)=C(O)C1=O (stereo not drawn),inactive
6,CC1=C(O)C(=O)OC1C (stereo not drawn),inactive
7,CCC1OC(=O)C(O)=C1C (stereo not drawn),inactive
8,CCCCCCC=CCCC=O,inactive
